SENP1 inh – blocks the human SENP1 SUMO protease catalytic domain; Q9P0U3; recombinant SENP1 catalytic domain, CyPet-SUMO1-YPet FRET cleavage; inhibition, % at 10 µM; actives 0.21% (n = 360,000); AID 624204;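 active = inhibition at least 30% at 10 µM, raw YFP signal under a set limit, fluorescence ratio 0.5 to 1.5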;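 note: 0% = enzyme with DMSO and 100% = no enzyme wells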
Target sequence (Q9P0U3 419-644 limits assumed): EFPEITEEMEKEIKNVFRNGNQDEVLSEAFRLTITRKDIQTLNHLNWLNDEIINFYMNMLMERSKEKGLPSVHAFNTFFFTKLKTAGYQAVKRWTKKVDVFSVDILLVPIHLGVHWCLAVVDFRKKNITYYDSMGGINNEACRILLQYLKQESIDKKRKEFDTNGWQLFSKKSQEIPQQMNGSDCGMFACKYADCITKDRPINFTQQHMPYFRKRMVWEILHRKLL
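Material: hSENP1 catalytic domain, recombinant; medium: Tris pH 8 with BME, BSA, NP40 and catalase; compound: single concentration of 10 µM compound, 0.5% DMSO final; technique: FRET read of cyan and yellow fluorescence; timing: 50 min enzyme reaction, room temperature, light-protected; reagent: SFCypet-SUMO1-SFYpet substrate at 25 nM; control set: no-enzyme low, enzyme-DMSO high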
JMJD2C inh – inhibitors of human GASC-1 (JMJD2C) demethylase; GST-JMJD2C(1-420) H3K9me3 demethylation, DELFIA europium; inhibition, % at 2.35 µM; actives 0.069% (n = 330,000);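 active = more than half of a compound's replicate wells show inhibition beyond 50%, single wells judged on their own value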;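 note: signal counts dimethyl H3K9 product captured on neutravidin plate; 0% = median of DMSO wells and 100% = 0.3 times that DMSO median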
Target sequence (Q9H3R0 1-420 limits assumed): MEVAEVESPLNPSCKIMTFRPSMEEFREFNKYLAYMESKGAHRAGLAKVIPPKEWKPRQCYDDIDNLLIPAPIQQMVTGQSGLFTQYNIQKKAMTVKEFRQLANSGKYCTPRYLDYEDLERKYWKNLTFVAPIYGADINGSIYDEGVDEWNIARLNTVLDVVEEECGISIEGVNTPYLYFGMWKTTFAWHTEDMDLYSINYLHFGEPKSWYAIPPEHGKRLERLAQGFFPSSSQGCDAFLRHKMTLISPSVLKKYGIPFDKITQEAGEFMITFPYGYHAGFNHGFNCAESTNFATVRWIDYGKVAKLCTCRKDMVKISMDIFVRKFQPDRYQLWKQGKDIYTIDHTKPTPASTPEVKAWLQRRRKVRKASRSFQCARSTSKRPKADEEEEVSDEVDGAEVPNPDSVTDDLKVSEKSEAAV
Arrestin-AP2 inh – blocks beta-arrestin peptide binding to AP2 adaptin. FITC-arrestin peptide / GST-AP2 beads, flow cytometry; AP2 beta2 appendage carries R879A mutation. inhibition, % at 10 µM. actives 0.31% (n = 340,000);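 active = inhibition above a set limit, near 3 SD of compounds lacking own fluorescence, cut at about 54% in these data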;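 note: plate controls were DMSO wells for no effect and 5 µM unlabelled arrestin peptide for full effect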
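system = GST-tagged AP2 beta2-adaptin appendage (R879A) on 4 µm glutathione beads | reagent = FITC-labelled arrestin peptide probe, 50 nM final | schedule = compound with beads 12 min RT, then probe 1 h RT | signal = HyperCyt-sampled flow cytometry, FL1 channel, ex 488/em 535 nm | read-out = percent response from loss of bead-bound FITC fluorescence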
FAS TE block – inhibitors of human fatty acid synthase thioesterase domain; P49327; recombinant FAS-TE, OMFH fluorogenic substrate, fluorescence endpoint; inhibition, % at 15 µM; actives 0.67% (n = 360,000); AID 602261;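 active = compounds whose normalised, plate-corrected inhibition of enzyme fluorescence in the single-dose primary screen is 50% or more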;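 note: 0% = DMSO with enzyme and 100% = substrate without enzyme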
FAS-TE conf – confirmation of human fatty acid synthase thioesterase inhibitors; shares compounds with FAS TE block; recombinant FAS-TE, OMFH fluorogenic substrate, fluorescence; inhibition, % at 15 µM; actives 45% (n = 2,300);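 active = compounds inhibiting the enzyme by at least 50% at 15 µM in any one of the replicates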;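 note: 0% = enzyme with DMSO only and 100% = wells lacking enzyme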
An asterisk follows results filed as active; / = no result shown. An excerpt weighted towards active compounds, which were near 1.1% of everything screened.

SMILES	SENP1 inh	JMJD2C inh	Arrestin-AP2 inh	FAS TE block	FAS-TE conf
CN1c2ccccc2C(C)(C)C12CC(c1cccc(S(=O)(=O)N3CCCC3)c1)=NO2 (stereo not given)	-9.5	-1.0	-10.4	74.1*	14.5
Cc1ccc(S(=O)(=O)/C(C#N)=C/c2c(N3CCN(Cc4ccccc4)CC3)nc3ccccn3c2=O)cc1	-29.2	-7.1	5.4	81.4*	7.5
O=C(COC(=O)c1cc([N+](=O)[O-])ccc1N1CCOCC1)NCc1ccc(F)cc1	-0.1	10.2	18.4	88.1*	80.9*
CCN(Cc1ccccc1)c1ccc(N=Nc2nn(C)c(C)c2[N+](=O)[O-])cc1	4.7	3.3	-2.4	52.4*	36.3*
O=C(CSc1ccc(Cl)cc1)N1CCN(c2ncc(C(F)(F)F)cc2Cl)CC1	1.6	-2.0	2.1	53.1*	24.9
Cc1ccc(NC(=O)c2nccnc2C(=O)O)cc1C	3.2	0.3	-1.0	-7.7	/
Cc1ccc(C(C#N)c2ccc(C(=O)c3ccc(F)cc3)cc2)cc1 (stereo not given)	1.4	1.2	-10.8	30.8	/
CC(C)OC(=O)/C(C#N)=C/c1ccc(-c2ccc(SC(F)F)cc2)o1	-27.7	10.8	8.8	61.4*	9.4
CN(CC(=O)Nc1ccc(Cl)c(C(F)(F)F)c1)C(=O)C1CC(=O)N(C2CCCC2)C1 (stereo not given)	-0.4	1.8	7.8	8.9	/
O=C(CCc1nnc(C2CCCCC2)o1)N1CCN(c2ccccc2F)CC1	2.5	-5.8	4.0	-3.0	/
CCOC1=C2CN(S(=O)(=O)c3ccc(C)cc3)[C@H](c3ccccc3)C[C@@H]2N(S(=O)(=O)c2ccc(Br)cc2)[C@H](c2ccccc2)C1	1.3	/	/	20.9	/
COc1ccccc1C(=O)COC(=O)c1cc([N+](=O)[O-])ccc1N1CCOCC1	-1.6	83.8	6.0	68.4*	34.3*
COc1ccccc1N1CN(S(=O)(=O)c2ccc(C)cc2)c2nc3ccccc3nc21	-3.5	-2.5	5.6	57.4*	23.6
Cc1ccc(/C=N/NC(=O)CSc2nc3ccccc3c(=O)n2-c2ccccc2C)s1	1.4	2.8	7.0	51.3*	20.9
O=C1C=CC(O)(c2cc(=O)c3c(O)cc(O)cc3o2)C=C1	4.2	0.5	9.2	-5.2	/
COc1ccccc1C(C)NC(=O)c1cc(S(=O)(=O)N2CCCCC2)ccc1C (stereo not given)	-0.4	-7.2	-5.7	8.9	/
CC(C)(C)C(=O)c1c(N)[nH]c(C(=O)c2ccccc2)c1-c1ccc(Cl)cc1Cl	-2.9	/	/	5.1	/
COc1ccccc1NC(=O)c1cc([N+](=O)[O-])ccc1N1CCOCC1	0.9	-7.0	1.9	36.3	/
COc1ccccc1N1CCN(S(=O)(=O)CCNC(=O)c2ccco2)CC1	-0.7	/	/	-1.4	/
Cc1ccc(S(=O)(=O)N(C)C)cc1-n1c(SCC(=O)Nc2ccc(F)cc2)nc2ccccc2c1=O	-1.7	-9.6	12.7	54.1*	16.8
NCCNC(=O)c1ncsc1-c1cccc(F)c1	0.5	11.0	3.7	-0.1	/
CSc1ccc(Cl)c(C(=O)Nc2ccc(OCC(N)=O)cc2)c1	3.5	3.8	10.8	-5.1	/
CSCCC(NC(=O)c1ccc(Cl)c([N+](=O)[O-])c1)C(=O)N1CCN(C/C=C/c2ccccc2)CC1 (stereo not given)	0.4	-5.2	33.4	58.0*	59.3*
Cc1ccc2oc(=O)c(-c3ccc(O)cc3)c(C)c2c1	3.0	3.4	-13.3	-2.8	/
CC(Oc1ccccc1)C(=O)N1CCC2(CC1)Oc1ccc(F)cc1C(=O)C21CC(c2ccccc2)=NO1 (stereo not given)	-2.2	-11.1	-7.1	61.5*	7.4
SMILES	SENP1 inh	JMJD2C inh	Arrestin-AP2 inh	FAS TE block	FAS-TE conf
Cc1ccc(C(=O)OCC(=O)NC2CCS(=O)(=O)C2)c(C)c1 (stereo not given)	1.3	0.9	13.2	-3.7	/
COc1ccc(CC(=O)Nc2nc(-c3ccc(F)c(F)c3)cs2)cc1	-2.8	4.2	0.3	35.7	/
CCN(CC)c1cc2nonc2c2nonc12	4.4	5.9	-7.8	50.8*	44.5*
O=C(NC1CCCC1)C(c1c[nH]c2ccccc12)N(C(=O)Cn1nnc(-c2ccc(Cl)cc2)n1)c1ccccc1 (stereo not given)	-2.6	-6.0	-0.9	64.5*	30.2
O=C(/C=C/c1cccc([N+](=O)[O-])c1)NCCSc1ccccc1	-0.3	6.9	-135.1	68.6*	79.7*
O=C(NC1C=CS(=O)(=O)C1)c1ccccc1 (stereo not given)	1.7	-19.3	12.6	-10.6	/
CC1(C)CC(=O)C=C(c2ccc(COC(=O)Cc3ccccc3)cc2)C1=O	-0.7	/	/	73.4*	18.7
CCN1C(=O)[C@H]2[C@@H](c3ccc(-c4cccc(Cl)c4)c(OC)c3)N[C@@](CC(C)C)(C(=O)OC)[C@H]2C1=O	-1.0	-5.5	-0.6	44.4	/
CC(C)(C)c1ccc(OCCC(=O)OCC(=O)NC2CCCCC2)cc1	-1.1	8.1	0.9	56.6*	54.8*
CN(C)S(=O)(=O)Nc1ccccn1	1.9	10.2	11.4	-3.6	/
Cc1cc(Br)cn2ccnc12	-1.2	-4.8	-2.1	-9.9	/
O=C(O)COc1ccccc1C(Nc1ccccn1)c1cc(Cl)c2cccnc2c1O (stereo not given)	0.5	-10.1	1.9	53.8*	50.9*
CCn1cc([N+](=O)[O-])c(C(=O)N2N=C(c3ccc(Cl)c(Cl)c3)CC2c2ccccc2O)n1 (stereo not given)	1.3	17.5	-2.3	29.5	/

High-throughput results (PubChem)
